Compound activity: PubChem, Broad Institute
An excerpt weighted towards active compounds, which were near 2% of everything screened.
Xi reactivation – activators of inactive X chromosome reactivation, primary screen, imaging, XiGFP fibroblasts, GFP high-content imaging, set 2. actives 0.055% (n = 360,000). XiGFP mouse fibroblasts, % GFP-positive cells imaging, 3 d; cells co-treated with 5-aza-dC sensitizer; scaled so ellipticine positive control = 100%. AID 743238, 2013. activation, % at 7.58 µM;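 active means mean normalized replicate activation at least 10% and every replicate at or above 10%; inconclusive means only one of the two criteria met; inactive means mean below 10% and not all replicates reach 10%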;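 further: 0% = median of on-plate neutral control wells and 100% = ellipticine 6 µM median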
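System: 68-5-11 XiGFP fibroblast line | Buffer or medium: DMEM containing 5-aza-dC | Compound: Single point | Times: Compounds 3 days, fix/stain 15 min at room temperature | Benchmarks: Positive control ellipticine, 6 µM final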
E-selectin induc – E-selectin induction in HUVECs, primary screen, imaging, HUVEC, immunofluorescence imaging, single point; activation, % at 7.58 µM; actives 0.37% (n = 260,000); P16581; normalized: neutral wells 0, TNF-alpha wells 100;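 active means mean E-selectin-positive cell signal at least 10% of the positive control, reached in at least 60% of replicates, without over 20% cell loss; inconclusive means no rule given, readout overlaps actives, possibly toxicity-flagged; inactive means the rest, including those meeting only one limit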
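Material: HUVEC primary endothelial cells; Amount: 3,000 cells per well; Dosing: single concentration; Medium: EGM-2 growth medium on 0.1% gelatin-coated wells; Read-out basis: percent E-selectin-positive cells; Signal: immunofluorescence imaging; Control set: TNF-alpha, DMSO.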
DENV2 CPE rescue – inhibitors of DENV2 cytopathic effect, primary screen, cell-based, plate reader, single concentration; actives 1.7% (n = 350,000); CPE inhibition, % at 9.99 µM; DENV2-infected cells, cytopathic effect rescue; in the data active means CPE inhibition above about 20%, passing the limit was not always enough; inconclusive means no clear call, values can overlap the other calls; tested in BHK-21 cells;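 further: 0% = median of neutral control wells and 100% = median of positive control wells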
S100A4 inh HTS – inhibitors of S100A4-myosin IIA peptide binding, primary screen, biochemical, fluorescence polarization, TAMRA-MyoIIA peptide; inhibition, % at 10.7 µM; Protein S100-A4 (Homo sapiens), P26447; actives 0.14% (n = 360,000);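 active means mean inhibition of at least 70% across replicates, with every replicate also reaching that level; inconclusive means mean inhibition reaches 70% but some replicates fall short; inactive means mean inhibition below 70%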
Target sequence (P26447 whole entry, looked up): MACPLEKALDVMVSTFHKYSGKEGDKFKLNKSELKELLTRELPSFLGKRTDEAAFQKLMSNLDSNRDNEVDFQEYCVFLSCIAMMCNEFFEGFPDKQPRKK
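Assay system: human S100A4 monomer with TAMRA-labelled myosin IIA peptide / Buffer or medium: Calcium-containing HEPES buffer, pH 7.2 / Reagent: TAMRA-labelled myosin IIA heavy-chain peptide probe, 5 nM / Compound: one dose per compound / Timing: polarization read 5 min after assay mix addition, stable 5–60 min / Benchmarks: neutral control DMSO, positive control TFP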
The depositor's hits bear a star; ? = inconclusive; nt = not tested or not shown; ! = not confirmed by another sample.

SMILES	Xi reactivation	E-selectin induc	DENV2 CPE rescue	S100A4 inh HTS
C[C@@H]1CCCCO[C@@H](CN(C)Cc2ccc(Cl)c(Cl)c2)[C@@H](C)CN([C@H](C)CO)C(=O)c2cc(NC(=O)Nc3cccc4ccccc34)ccc2O1	-1	0	22*	-2
C[C@@H]1CCCCO[C@H](CN(C)Cc2ccc(Cl)c(Cl)c2)[C@H](C)CN([C@@H](C)CO)C(=O)c2cc(NC(=O)c3ccccc3)ccc2O1	0	0	82*	-2
Cn1cc([N+](=O)[O-])c(C(=O)Nc2ccc(C3CCCCC3)cc2)n1	0	nt	9	-5
COC(=O)c1ccc2nc(-c3cccc(Cl)c3)c(Cc3cccc(F)c3)n2c1	0	1	-16	-6
C[C@@H](NC(=O)c1nc[nH]c1C(=O)N(C)Cc1ccccc1)c1ccccc1	0	0	35*	2
C[C@@H]1CN([C@@H](C)CO)C(=O)c2cc(NS(=O)(=O)c3cccs3)ccc2O[C@H]1CN(C)C(=O)Nc1ccc2c(c1)OCO2	0	284*	5	18
O=C(C1CCCC1)N1C[C@H]2[C@@H](c3ccccc31)[C@H](CO)N2C(=O)c1ccccc1	0	0	-10	2
O=C(NCCc1ccncc1)Nc1ccc(F)cc1	0	0	1	103*
COc1ccc(NC(=O)N(C)C[C@H]2OCCCC[C@H](C)Oc3ccc(NC(=O)NC4CCCCC4)cc3C(=O)N([C@H](C)CO)C[C@H]2C)cc1	0	nt	-6	14
CCN(C(=O)COC(=O)/C=C/c1ccco1)C1CCCCC1	0	111*	8	2
O=C(CN1CCN(c2ccc(O)cc2)CC1)Nc1ccccc1C(=O)NCCc1ccccc1	1	66*	-5	-2
COc1ccc2c3c([nH]c2c1)[C@H](CO)N(C(=O)Nc1ccc(F)cc1)CC31CN(S(=O)(=O)c2cccs2)C1	0	nt	nt	nt
C[C@H]1CN([C@@H](C)CO)C(=O)c2cccc(NC(=O)Nc3ccccc3)c2O[C@@H]1CN(C)S(=O)(=O)c1cn(C)cn1	0	0	47*	0
CCC(=O)N1CC2(C1)CN(Cc1cc(F)ccc1F)[C@@H](CO)c1c2c2ccc(OC)cc2n1C	0	nt	nt	nt
COc1cccc(CNC(=O)[C@@H]2CCCN2C(=O)[C@@H]2CCCN2C(=O)c2cccc(Cl)c2)c1	0	0	3	2
Cc1c(CCO)c(=O)[nH]n1S(=O)(=O)c1ccc(F)cc1	0	0	-7	0
COc1ccc2c3c([nH]c2c1)[C@@H](CO)N(Cc1nccs1)CC31CN(Cc2ccncc2)C1	0	0	54*	13
CO[C@H]1CN(C)C(=O)c2ccc(NC(=O)c3ccccc3F)cc2OC[C@@H](C)NC[C@H]1C	0	0	-9	-7
COc1cccc(NS(=O)(=O)c2ccc(S(=O)(=O)N3CCCC3)cc2)c1	0	nt	1	-3
COc1ccccc1CN1CC(C(=O)NCc2nccn2C)CCC1=O (stereo not drawn)	0	nt	31*	5
COc1cccc(C#Cc2ccc3c(c2)[C@@H]2[C@@H](CCN2S(=O)(=O)c2cccc(OC)c2)[C@@H](CO)N3)c1	0	0	-4	-9
COC(=O)c1cc(-c2c(-c3cc(OC)c(OC)c(OC)c3)noc2C)cc([N+](=O)[O-])c1	0	0	21*	0
COCC(=O)N1CC2(C1)[C@@H](c1ccccc1)[C@@H](CO)N2C(=O)c1ccccc1	0	0	27*	0
Cc1cccnc1NC(=O)c1ccc(S(=O)(=O)N2CCCCC2)cc1	0	0	-11	3
CCn1c(CSc2nccn2C)nc2cc(C(=O)O)ccc21	nt	nt	nt	20
SMILES	Xi reactivation	E-selectin induc	DENV2 CPE rescue	S100A4 inh HTS
Cc1cc2ccccn2c1C(=O)c1ccc(F)cc1	0	21	0	-6
C[C@@H]1CN([C@H](C)CO)C(=O)c2cc(NS(=O)(=O)c3cccs3)ccc2O[C@@H](C)CCCCO[C@H]1CN(C)Cc1ccc2c(c1)OCO2	0	0	55*	nt
CO[C@H]1CN(C)C(=O)c2cc(NC(=O)c3ccc4c(c3)OCO4)ccc2OC[C@H](C)N(CCC(F)(F)F)C[C@@H]1C	1	0	23*	-2
O=S1(=O)CCOC[C@H](Cc2ccccc2)N1Cc1cccc(F)c1	0	0	32*	-3
CCOc1cc(N2CCOCC2)c(OCC)cc1NC(=O)c1cc(S(=O)(=O)N2CCOCC2)ccc1Cl	0	nt	1	2
CCCNC(=O)N[C@H]1CC[C@H](CCNS(=O)(=O)c2cccc(F)c2)O[C@@H]1CO	-1	0	-4	2
Cc1cc(Cl)c(OCCCNC2CCCC2)c(Br)c1	0	nt	27*	2
N#C[C@H]1[C@H](c2ccc(-c3ccccc3F)cc2)[C@@H](CO)N1C(=O)C1CC1	0	2	30*	5
CCCN1[C@H](C(=O)N(C)C)[C@@H](CO)[C@@H]2Cn3c(ccc(/C=C/c4ccccc4)c3=O)[C@@H]21	1	0	56*	-15
COc1ccc(NC(=O)N(C)C[C@@H]2Oc3ncc(C#CC(C)C)cc3C(=O)N([C@@H](C)CO)C[C@@H]2C)cc1	0	0	53*	14
C[C@@H]1CCCCO[C@@H](CN(C)C(=O)c2ccncc2)[C@H](C)CN([C@@H](C)CO)C(=O)c2cc(NC(=O)CCC(F)(F)F)ccc2O1	0	0	?	nt
C[C@@H]1CN([C@H](C)CO)S(=O)(=O)c2ccc(C3=CCCCC3)cc2O[C@@H]1CN(C)Cc1cncnc1	0	0	0	107*
CCCCN1C(=O)C(=O)NC[C@@H]1C(C)CC (stereo partly drawn)	0	1	2	0
COCC(=O)Nc1ccc2c(c1)C(=O)N(C)C[C@H](OC)[C@H](C)CN(C(=O)c1ccccn1)[C@@H](C)CO2	0	0	65*	7
Cc1ccc2ncnc(Oc3ncccc3[N+](=O)[O-])c2c1	0	0	-1	-3
CO[C@@H]1CN(C)C(=O)c2cc(NS(C)(=O)=O)ccc2OC[C@@H](C)N(C(=O)CN(C)C)C[C@@H]1C	0	0	21*	-3
C/C=C/c1ccc([C@H]2[C@@H](CO)N(C(=O)NCCC)[C@H]2CN(C)C(=O)CC)cc1	0	0	-9	8
